Reference: ChEMBL document CHEMBL1145269, “Synthesis and evaluation of urea-based indazoles as melanin-concentrating hormone receptor 1 antagonists for the treatment of obesity” (Bioorg Med Chem Lett, 2005)

What was measured:
[1] = target: Melanin-concentrating hormone receptor (Homo sapiens, UniProt Q969V1+Q99705); assay: Inhibition of Melanin-concentrating hormone (MCH) mediated [Ca2+] release in IMR-32 cells; assay type: functional, cell-based
[2] = Maximum plasma compound (10 mg/kg, p.o.) concentration in diet-induced obese mice; assay type: ADME, organism-based; parameters: dose 10 mg/kg, route oral; conditions: mouse, po
[3] = Area under curve in diet-induced obese mice brain at 10 mg/kg (p.o.) concentration; assay type: ADME, organism-based; parameters: dose 10 mg/kg, route oral; conditions: mouse, in vivo, po
[4] = Area under curve in diet-induced obese mice plasma at 10 mg/kg (p.o.) concentration; assay type: ADME, organism-based; parameters: dose 10 mg/kg, route oral; conditions: mouse, in vivo, po
[5] = target: Melanin-concentrating hormone receptor 1 (Homo sapiens) (UniProt Q99705); assay: Inhibitory concentration against Melanin-concentrating hormone receptor 1 in human IMR-32 cells
[6] = Area under curve in diet-induced obese mice brain at 10 mg/kg (p.o.) concentration; n=3; assay type: ADME, organism-based; parameters: dose 10 mg/kg, route oral; conditions: mouse, in vivo, po
[7] = Area under curve in diet-induced obese mice plasma at 10 mg/kg (p.o.) concentration; n=3; assay type: ADME, organism-based; parameters: dose 10 mg/kg, route oral; conditions: mouse, in vivo, po
[8] = target: Melanin-concentrating hormone receptor 1 (Homo sapiens) (UniProt Q99705); assay: Inhibitory concentration against human Melanin-concentrating hormone receptor 1 expressed in IMR-32 cells using [125I]MCH
[9] = Maximum brain compound (10mg/kg, p.o.) concentration in diet-induced obese mice; assay type: ADME, organism-based; parameters: dose 10 mg/kg, route oral; conditions: mouse, po
Mus musculus [10] = assay: Body weight of the mice after treatment with the compound (30 mg/kg, p.o.) on day 0 (Vehicle=45.0 1 0.7); assay type: functional
Mus musculus [11] = assay: Body weight of the mice after treatment with the compound (100 mg/kg, p.o.) on day 0 (Vehicle=45.0 1 0.7); assay type: functional
Mus musculus [12] = assay: Body weight of the mice after treatment with the compound (30 mg/kg, p.o.) on day 14 (Vehicle=46.9 1 0.8); assay type: functional
Mus musculus [13] = assay: Body weight of the mice after treatment with the compound (100 mg/kg, p.o.) on day 14 (Vehicle=46.9 1 0.8); assay type: functional
Mus musculus [14] = assay: Percent change of mice body weight after treatment with the compound (30 mg/kg, p.o.) to that of vehicle; assay type: functional
Mus musculus [15] = assay: Percent change of mice body weight after treatment with the compound (100 mg/kg, p.o.) to that of vehicle; assay type: functional
Mus musculus [16] = assay: Compound (100 mg/kg, bid) tested for reduction of fat mass in mice (vehicle=22.1); assay type: functional
Mus musculus [17] = assay: Mean cumulative food intake of mice on day 1 after treatment with compound at 30 mg/kg; n=12; assay type: functional
How it was run: (§1)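 Chronic study in DIO mice fed a 60 kcal % fat diet ad libitum, dosed by oral gavage bid for 14 days at 30 or 100 mg/kg in 1% Tween 80/water (4 mL/kg). Food weighed on the first day and periodically thereafter. Cumulative intake reported on days 1, 5, 7, 11 and 14; mean ± SEM, n = 12.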

Mus musculus [18] = assay: Mean cumulative food intake of mice on day 5 after treatment with compound at 30 mg/kg; n=12; assay type: functional; how it was run: as §1
Mus musculus [19] = assay: Mean cumulative food intake of mice on day 7 after treatment with compound at 30 mg/kg; n=12; assay type: functional; how it was run: as §1
Mus musculus [20] = assay: Mean cumulative food intake of mice on day 1 after treatment with compound at 100 mg/kg; n=12; assay type: functional; how it was run: as §1
Mus musculus [21] = assay: Mean cumulative food intake of mice on day 11 after treatment with compound at 30 mg/kg; n=12; assay type: functional; how it was run: as §1
Mus musculus [22] = assay: Mean cumulative food intake of mice on day 14 after treatment with compound at 30 mg/kg; n=12; assay type: functional; how it was run: as §1
Mus musculus [23] = assay: Mean cumulative food intake of mice on day 5 after treatment with compound at 100 mg/kg; n=12; assay type: functional; how it was run: as §1
Mus musculus [24] = assay: Mean cumulative food intake of mice on day 7 after treatment with compound at 100 mg/kg; n=12; assay type: functional; how it was run: as §1
Mus musculus [25] = assay: Mean cumulative food intake of mice on day 11 after treatment with compound at 100 mg/kg; n=12; assay type: functional; how it was run: as §1
Mus musculus [26] = assay: Mean cumulative food intake of mice on day 14 after treatment with compound at 100 mg/kg; n=12; assay type: functional; how it was run: as §1
Mus musculus [27] = assay: Body weight of the mice after treatment with the compound (10 mg/kg, p.o.) on day 0 (Vehicle=45.0 1 0.7); n=12; assay type: functional
Mus musculus [28] = assay: Body weight of the mice after treatment with the compound (10 mg/kg, p.o.) on day 14 (Vehicle=46.9 1 0.8); n=12; assay type: functional
Mus musculus [29] = assay: Percent change of mice body weight after treatment with the compound (10 mg/kg, p.o.) to that of vehicle; n=12; assay type: functional
Mus musculus [30] = assay: Mean cumulative food intake of mice on day 1 after treatment with compound at 10 mg/kg; n=12; assay type: functional
How it was run: (§2)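 DIO mice, kept on a high-fat diet (60 kcal % fat, 5.2 kcal/g) for about 16 weeks with ad libitum feeding. Given 10 mg/kg po by gavage qd for 14 days in 1% Tween 80/water at 4 mL/kg, alongside vehicle. Food weighed on the first day and periodically thereafter; cumulative intake reported at days 1, 5, 7, 11 and 14. Mean ± SEM, n = 12.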

Mus musculus [31] = assay: Mean cumulative food intake of mice on day 5 after treatment with compound at 10 mg/kg; n=12; assay type: functional; how it was run: as §2
Mus musculus [32] = assay: Mean cumulative food intake of mice on day 7 after treatment with compound at 10 mg/kg; n=12; assay type: functional; how it was run: as §2
Mus musculus [33] = assay: Mean cumulative food intake of mice on day 11 after treatment with compound at 10 mg/kg; n=12; assay type: functional; how it was run: as §2
Mus musculus [34] = assay: Mean cumulative food intake of mice on day 14 after treatment with compound at 10 mg/kg; n=12; assay type: functional; how it was run: as §2

`O=C(Cc1ccc(OCc2ccccc2)cc1)Nc1ccc2cnn(CCN3CCCC3)c2c1` gave an IC50 [1] of 11 nM, a Cmax [2] of 596 ng/mL and an AUC [3] of 1.33 µg·h/g. The AUC [4] was 2.12 µg/h/mL and the IC50 [5] was 1.4 nM.

Work on `O=C(CNCc1ccc(Oc2ccccc2)cc1)Nc1ccc2ccn(CCN3CCCC3)c2c1` yielded an IC50 [1] of 1810 nM, an AUC [3] of 0.674 µg·h/g and an AUC [4] of 1.16 µg/h/mL. The IC50 [5] was 299 nM.

Work on `O=C(NCCc1ccc(Oc2ccccc2)cc1)Nc1ccc2cnn(CCN3CCCC3)c2c1` yielded an IC50 [1] of 178 nM, a Cmax [2] of 86 ng/mL and an AUC [6] of 0 µg/h/g. For the same compound, the AUC [7] was 0.335 µg/h/g and the IC50 [8] was 34.3 nM.

In the case of `O=C(Nc1ccc(Oc2ccccc2)cc1)Nc1ccc2c(cnn2CCN2CCC(O)CC2)c1`, the IC50 [1] is reported as greater than 10000 nM and the IC50 [8] is reported as 6130 nM.

Work on `O=c1n(-c2ccc(Oc3ccccc3)cc2)ccn1-c1ccc2c(cnn2CCN2CCCC2)c1` yielded an IC50 [1] of 654 nM, a Cmax [9] of 183 ng/g and a Cmax [2] of 543 ng/mL. It also gave an AUC [6] of 1.71 µg/h/g, an AUC [7] of 1.35 µg/h/mL and an IC50 [8] of 5.9 nM.

Work on `COC[C@@H]1CCCN1CCCn1ncc2cc(NC(=O)Nc3ccc(Oc4ccccc4)cc3)ccc21` yielded an IC50 [1] of 1177 nM and an IC50 [8] of 82.9 nM.

`O=C(Nc1ccc(Oc2ccccc2)cc1)Nc1ccc2c(cnn2CCN2CCC(F)(F)C2)c1` showed an IC50 [1] greater than 10000 nM and an IC50 [8] of 305 nM.

`CC(C)CNCCn1ncc2cc(NC(=O)Nc3ccc(Oc4ccccc4)cc3)ccc21` gave an IC50 [1] of 751 nM and an IC50 [8] of 1.8 nM.

Work on `O=C(NCCc1ccc(Oc2ccccc2)cc1)Nc1ccc2c(cnn2CCN2CCCC2)c1` yielded an IC50 [1] greater than 10000 nM and an IC50 [8] of 545 nM.

In the case of `O=C(Nc1ccc(Oc2ccccc2)cc1)Nc1ccc2c(cnn2CCNC2CCCC2)c1`, the IC50 [1] is reported as 147 nM and the IC50 [8] is reported as 2.4 nM.

Compound `O=C(NCc1ccc(Oc2ccccc2)cc1)Nc1ccc2c(cnn2CCN2CCCC2)c1` has an IC50 [1] greater than 10000 nM and an IC50 [8] of 508 nM.

Work on `O=C(NCc1ccc(Oc2ccccc2)cc1)Nc1ccc2cnn(CCN3CCCC3)c2c1` yielded an IC50 [1] of 626 nM and an IC50 [8] of 78.5 nM.

Work on `NC(=O)C1CCN(CCn2ncc3cc(NC(=O)Nc4ccc(Oc5ccccc5)cc4)ccc32)CC1` yielded an IC50 [1] of 171 nM and an IC50 [8] of 134 nM.

For `NC(=O)C1CCN(CCCn2ncc3cc(NC(=O)Nc4ccc(Oc5ccccc5)cc4)ccc32)CC1`, the IC50 [1] was 2880 nM and the IC50 [8] was 40.6 nM.

With `COC[C@@H]1CCCN1CCn1ncc2cc(NC(=O)Nc3ccc(Oc4ccccc4)cc3)ccc21` the IC50 [1] was 516 nM and the IC50 [8] was 38.7 nM.

In the case of `O=C(Nc1ccc2cnn(CCN3CCCC3)c2c1)NC1CCN(Cc2ccccc2)CC1`, the IC50 [1] is reported as greater than 10000 nM and the IC50 [8] is reported as 4510 nM.

In the case of `O=C(Nc1ccc(OCc2ccccc2)cc1)Nc1ccc2c(cnn2CCN2CCCC2)c1`, the IC50 [1] is reported as greater than 10000 nM and the IC50 [8] is reported as 41.3 nM.

`O=C(Nc1ccc(Oc2ccccc2)cc1)Nc1ccc2cnn(CCN3CCCC3)c2c1` gave an IC50 [1] greater than 10000 nM and an IC50 [8] of 581 nM.

Work on `O=C(Nc1ccc(OCc2ccccc2)cc1)Nc1ccc2cnn(CCN3CCCC3)c2c1` yielded an IC50 [1] of 7140 nM and an IC50 [8] of 113 nM.

Work on `O=C(Nc1ccc(Oc2ccccc2)cc1)Nc1cccc2c1cnn2CCN1CCCC1` yielded an IC50 [1] greater than 10000 nM and an IC50 [8] of 1850 nM.

Compound `O=C(Nc1ccc(Oc2ccccc2)cc1)Nc1ccc2c(cnn2CCCN2CCC(O)CC2)c1` has an IC50 [1] of 894 nM and an IC50 [8] of 91.5 nM.

In the case of `O=C1N(c2ccc(Oc3ccccc3)cc2)CCN1c1ccc2c(cnn2CCN2CCCC2)c1`, the IC50 [1] is reported as 1120 nM and the IC50 [8] is reported as 19.8 nM.

In the case of `O=C(Nc1ccc(OCc2ccccc2)cc1)Nc1cccc2c1cnn2CCN1CCCC1`, the IC50 [1] is reported as greater than 10000 nM and the IC50 [8] is reported as 1050 nM.

`O=C(Nc1ccc(Oc2ccccc2)cc1)Nc1ccc2c(cnn2CCN2CCCC2)c1` gave a Body weight (Mus musculus [10]) of 42.3 g, a Body weight (Mus musculus [11]) of 42.5 g and a Body weight (Mus musculus [12]) of 42.3 g. For the same compound, the Body weight (Mus musculus [13]) was 36.3 g, the “Change in body weight” value (Mus musculus [14]) was -3.41% and the “Change in body weight” value (Mus musculus [15]) was -17.1%. It also gave an Activity (Mus musculus [16]) of 16.6 g, an Activity (Mus musculus [17]) of 3 and an Activity (Mus musculus [18]) of 11.2. It also gave an Activity (Mus musculus [19]) of 20.1, an Activity (Mus musculus [20]) of 2.17 and an Activity (Mus musculus [21]) of 32.4. The Activity (Mus musculus [22]) was 39.8, the Activity (Mus musculus [23]) was 7.86 and the Activity (Mus musculus [24]) was 13.6. The Activity (Mus musculus [25]) was 23.6, the Activity (Mus musculus [26]) was 29.4 and the Cmax [9] was 260 ng/g. The Cmax [2] was 246 ng/mL, the AUC [6] was 1.43 µg/h/g and the AUC [7] was 5.35 µg/h/g.

In the case of `CCN[C@@H](C)Cc1cccc(C(F)(F)F)c1` [DEXFENFLURAMINE], the Body weight (Mus musculus [27]) is reported as 42.7 g, the Body weight (Mus musculus [28]) is reported as 39.8 g and the “Change in body weight” value (Mus musculus [29]) is reported as 9.12%. For the same compound, the Activity (Mus musculus [30]) was 0.89, the Activity (Mus musculus [31]) was 8.44 and the Activity (Mus musculus [32]) was 17.8. The Activity (Mus musculus [33]) was 31.1 and the Activity (Mus musculus [34]) was 39.9.
